Results on one molecule are retold here after ChEMBL document CHEMBL1122008, “Lipophilic 5'-(alkyl phosphate) esters of 1-beta-D-arabinofuranosylcytosine and its N4-acyl and 2,2'-anhydro-3'-O-acyl derivatives as potential prodrugs” (1982).

Common to all, as to assay type: functional
The subject of assay [1] is Mus musculus. Nature of the assay: Antitumor activity against L1210/ara-C leukemia in mice (Average weight per mouse on day 1.) at the dose of 468 mg/kg. The method in brief:
(§1)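 Male B6D2F1J mice, groups of 5–9, inoculated ip with 10^5 L1210/ara-C cells on day 0. Dosing began day 1 on a qd×5 or q4d(2,6) schedule. Ara-C was given in sterile water, the n-butyl phosphate ester in 0.05 M pH 7.4 potassium phosphate buffer, and others as suspensions in 0.4% Tween 80/0.5% CMC/0.9% benzyl alcohol/0.9% saline. Mice were weighed on days 1 and 7; 7-day change given in g and %.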

In assay [2] the test system is Mus musculus. The assay is described as follows: Antitumor activity against L1210 leukemia in mice (Average 7-day weight change) at the dose of 234 mg/kg. In outline: (§2)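 Male B6D2F1J mice, groups of five to nine, inoculated ip with 10^5 L1210 cells on day 0. Drug treatment started day 1 on qd×5 or q4d(2,6) schedule. Vehicles: ara-C in sterile water; the n-butyl phosphate ester in 0.05 M pH 7.4 potassium phosphate buffer; others as suspensions in 0.4% Tween 80/0.5% low-density CMC/0.9% benzyl alcohol/0.9% saline. Mice weighed days 1 and 7; 7-day weight change given as g/mouse and %.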

Assay [3] has as its system Mus musculus. The assay is described as follows: Antitumor activity against L1210 leukemia in mice (Average weight per mouse on day 1.) at the dose of 117 mg/kg. In outline: (§3)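 Male B6D2F1J mice (5–9 per group) received 10^5 L1210 cells i.p. on day 0 and drug from day 1, given qd×5 or q4d(2,6). Vehicles were sterile water, 0.05 M potassium phosphate pH 7.4, or 0.4% Tween 80/0.5% CMC/0.9% benzyl alcohol/0.9% saline. Read-out is average body weight per mouse (g) on day 1.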

Assay [4] concerns Mus musculus. Nature of the assay: Antitumor activity against L1210/ara-C leukemia in mice (Average 7-day weight change (%)) at the dose of 234 mg/kg. The method in brief: (§4)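 Male B6D2F1J mice (5–9 per group) were given 10^5 L1210/ara-C cells i.p. on day 0, with treatment from day 1 on qd×5 or q4d(2,6). Vehicles were sterile water, pH 7.4 0.05 M phosphate buffer, or a Tween 80/CMC/benzyl alcohol saline suspension. Weights were taken on days 1 and 7; change is expressed in g/mouse and as a percentage.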

Assay [5] relates to Mus musculus. Nature of the assay: Antitumor activity against L1210/ara-C leukemia in mice (Average 7-day weight change) at the dose of 117 mg/kg. In outline: as §4
Assay [6] relates to Mus musculus. The assay is described as follows: Antitumor activity against L1210/ara-C leukemia in mice (Average 7-day weight change (%)) at the dose of 468 mg/kg. In outline:
as §4

Assay [7] relates to Mus musculus. The assay is described as follows: Antitumor activity against L1210 leukemia in mice (Average weight per mouse on day 1.) at the dose of 234 mg/kg. The method in brief:
as §3

The subject of assay [8] is Mus musculus. Nature of the assay: Antitumor activity against L1210/ara-C leukemia in mice (Average 7-day weight change) at the dose of 234 mg/kg. In outline:
as §4

For assay [9], the system named is Mus musculus. The assay is described as follows: Antitumor activity against L1210/ara-C leukemia in mice (Percent increase in life span.) at the dose of 468 mg/kg. The method in brief:
(§5)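 Same protocol as the L1210 assay, but with 10^5 kinase-deficient L1210/ara-C cells inoculated ip into male B6D2F1J mice (groups of 5–9) on day 0. Treatment begins day 1, qd×5 or q4d(2,6). %ILS = (T/C − 1)×100 using median survival times of treated and control groups. Body weight recorded days 1 and 7.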

The test system of assay [10] is Mus musculus. The assay is described as follows: Antitumor activity against L1210 leukemia in mice (Percent increase in life span.) at the dose of 234 mg/kg (mice surviving 20 or more days). The method in brief: (§6)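 Male B6D2F1J mice, groups of 5–9, inoculated ip with 10^5 L1210 cells on day 0. Dosing starts day 1 on a qd×5 or q4d(2,6) schedule. Vehicles are sterile water, pH 7.4 0.05 M potassium phosphate buffer, or 0.4% Tween 80/0.5% CMC/0.9% benzyl alcohol/0.9% saline. %ILS = (T/C − 1)×100 from median survival. Weights taken days 1 and 7.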

Assay [11] concerns Mus musculus. Nature of the assay: Antitumor activity against L1210 leukemia in mice (Average 7-day weight change) at the dose of 468 mg/kg. The method in brief:
as §2

The subject of assay [12] is Mus musculus. Nature of the assay: Antitumor activity against L1210/ara-C leukemia in mice (Percent increase in life span.) at the dose of 117 mg/kg. In outline:
as §5

The subject of assay [13] is Mus musculus. The assay is described as follows: Antitumor activity against L1210/ara-C leukemia in mice (Average weight per mouse on day 1.) at the dose of 234 mg/kg. In outline: as §1
Assay [14] deals with Mus musculus. The assay is described as follows: Antitumor activity against L1210 leukemia in mice (Average 7-day weight change (%)) at the dose of 117 mg/kg. In outline:
as §2

Assay [15] relates to Mus musculus. The assay is described as follows: Antitumor activity against L1210 leukemia in mice (Percent increase in life span.) at the dose of 468 mg/kg (mice surviving 20 or more days). The method in brief: as §6
For assay [16], the system named is Mus musculus. The assay is described as follows: Antitumor activity against L1210 leukemia in mice (Percent increase in life span.) at the dose of 117 mg/kg. In outline:
as §6

Assay [17] concerns Mus musculus. Nature of the assay: Antitumor activity against L1210/ara-C leukemia in mice (Percent increase in life span.) at the dose of 234 mg/kg. The method in brief:
as §5

For assay [18], the system named is Mus musculus. The assay is described as follows: Antitumor activity against L1210 leukemia in mice (Average 7-day weight change) at the dose of 117 mg/kg. The method in brief:
as §2

In assay [19] the test system is Mus musculus. The assay is described as follows: Antitumor activity against L1210 leukemia in mice (Average 7-day weight change (%)) at the dose of 234 mg/kg. The method in brief: as §2
The subject of assay [20] is Mus musculus. Nature of the assay: Antitumor activity against L1210 leukemia in mice (Average 7-day weight change (%)) at the dose of 468 mg/kg. In outline: as §2
For assay [21], the system named is Mus musculus. Nature of the assay: Antitumor activity against L1210/ara-C leukemia in mice (Average 7-day weight change (%)) at the dose of 117 mg/kg. The method in brief: as §4
Assay [22] relates to Mus musculus. The assay is described as follows: Antitumor activity against L1210/ara-C leukemia in mice (Average 7-day weight change) at the dose of 468 mg/kg. In outline: as §4
In assay [23] the test system is Mus musculus. The assay is described as follows: Antitumor activity against L1210/ara-C leukemia in mice (Average weight per mouse on day 1.) at the dose of 117 mg/kg. In outline: as §1
In assay [24] the test system is Mus musculus. The assay is described as follows: Antitumor activity against L1210 leukemia in mice (Average weight per mouse on day 1.) at the dose of 468 mg/kg. The method in brief:
as §3

Molecules are shown by their SMILES.

Take `CCCCCCCCCCCCCCCC(=O)O[C@H]1[C@@H]2Oc3nc(=N)ccn3[C@@H]2O[C@@H]1COP(=O)(O)OCC`: the Average weight in the assay on Mus musculus [1] was 22 g mouse-1; in the assay with Mus musculus [3], 24.4 g mouse-1; in the assay with Mus musculus [7], 24.2 g mouse-1; in the assay with Mus musculus [13] it was 21.4 g mouse-1; in the assay with Mus musculus [23] it was 22.4 g mouse-1; in the assay with Mus musculus [24], 23.6 g mouse-1. Further, the Weight change with Mus musculus [2] was -2.6 g mouse-1; with Mus musculus [4], 1%; in the assay on Mus musculus [5], 2 g mouse-1; in the assay on Mus musculus [6], -20%; with Mus musculus [8], 0.2 g mouse-1; in the assay with Mus musculus [11], -3.8 g mouse-1. Moreover, the Weight change in the assay on Mus musculus [14] is recorded as -7%; in the assay on Mus musculus [18], -1.6 g mouse-1; in the assay on Mus musculus [19], -11%; in the assay on Mus musculus [20] it was -16%; with Mus musculus [21], 9%; with Mus musculus [22], -2.4 g mouse-1. Besides, the ILS at 468 mg/kg in the assay with Mus musculus [9] is -13%; in the assay with Mus musculus [15], 100%. Besides, the values for the ILS at 234 mg/kg in the assay on Mus musculus [10] and in the assay with Mus musculus [17] were 138% and 0%, respectively. The ILS at 117 mg/kg came to 0% in the assay with Mus musculus [12] and 75% in the assay with Mus musculus [16].
